From ChEMBL document CHEMBL3108678, “Isolation and synthesis of pulmonarins A and B, acetylcholinesterase inhibitors from the colonial ascidian Synoicum pulmonaria” (J Nat Prod, 2014) come the findings set out here.

Molecules are shown by their SMILES. Activity calls are given as the source filed them. No cut-off for these calls is given here.

One series concerns Escherichia coli. Description: Antimicrobial activity against Escherichia coli ATCC 25922 at 8 to 500 ug/ml after 24 hrs. The series is classed as functional, organism-based. The method, boiled down:
(§1)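 Broth microdilution in Mueller Hinton broth at 37 °C. Samples dissolved in H2O are mixed 1:1 with log-phase bacterial suspension, about 5 × 10⁵ cells per well, and tested at 8 to 500 μg/mL. Growth is followed by optical density. MIC is the lowest concentration giving no OD change after 24 h at 37 °C. Cecropin B (25 μM) serves as positive control.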

The test system of the next series is Pseudomonas aeruginosa. The series is described as follows: Antimicrobial activity against Pseudomonas aeruginosa ATCC 27853 at 8 to 500 ug/ml after 24 hrs. The series is classed as functional, organism-based. The method, boiled down: as §1
Series [1] has as its system Staphylococcus epidermidis. The series is described as follows: Antimicrobial activity against Staphylococcus epidermidis ATCC 35984 assessed as inhibition of biofilm formation. The series is classed as functional, organism-based.
Series [2] deals with T1, Acetylcholinesterase (Electrophorus electricus, UniProt O42275). Description: Inhibition of electric eel AChE using acetylthiocholine chloride as substrate after 5 mins by Ellman's method. For orientation: Ellman's reagent forms a yellow product with free thiols.
T1 sequence (O42275 whole entry): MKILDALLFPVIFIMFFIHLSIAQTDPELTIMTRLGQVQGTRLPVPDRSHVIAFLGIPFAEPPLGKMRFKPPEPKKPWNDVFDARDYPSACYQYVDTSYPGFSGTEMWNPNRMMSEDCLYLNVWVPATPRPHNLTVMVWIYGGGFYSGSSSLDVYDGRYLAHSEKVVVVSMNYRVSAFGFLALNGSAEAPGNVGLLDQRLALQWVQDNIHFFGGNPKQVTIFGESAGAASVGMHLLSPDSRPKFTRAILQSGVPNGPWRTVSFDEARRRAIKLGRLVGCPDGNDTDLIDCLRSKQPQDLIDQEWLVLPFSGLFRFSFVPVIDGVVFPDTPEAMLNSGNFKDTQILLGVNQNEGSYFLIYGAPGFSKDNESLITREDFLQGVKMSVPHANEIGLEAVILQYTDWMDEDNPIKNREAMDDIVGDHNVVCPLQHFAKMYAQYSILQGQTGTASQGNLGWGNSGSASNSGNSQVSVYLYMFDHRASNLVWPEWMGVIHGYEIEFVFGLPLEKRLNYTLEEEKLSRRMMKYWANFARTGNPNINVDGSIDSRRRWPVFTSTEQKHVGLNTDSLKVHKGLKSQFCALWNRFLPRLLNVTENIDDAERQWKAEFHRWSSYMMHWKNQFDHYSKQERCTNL
The next series concerns MCF7. The series is described as follows: Cytotoxicity against human MCF7 cells. The series is classed as cell-based.
The test system of a further series is Staphylococcus aureus. The series is described as follows: Antimicrobial activity against Staphylococcus aureus ATCC 9144 at 8 to 500 ug/ml after 24 hrs. The series is classed as functional, organism-based. The method, boiled down: as §1
Another series concerns A2058. Description: Cytotoxicity against human A2058 cells. The series is classed as cell-based.
A further series deals with HT-29. Description: Cytotoxicity against human HT-29 cells. The series is classed as cell-based.
In another series the test system is MRC5. Description: Cytotoxicity against human MRC5 cells. The series is classed as cell-based.
Series [3] relates to Corynebacterium glutamicum. Description: Antimicrobial activity against Corynebacterium glutamicum ATCC 13032 after 24 hrs. The series is classed as functional. Conditions: ATCC 13032, 24 h. The method, boiled down:
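Broth microdilution in Mueller Hinton broth at 37 °C. Compounds were dissolved in water and tested from 8 to 500 μg/mL against log-phase bacteria at a start of about 5 × 10⁵ cells per well. Growth was followed by optical density, with cecropin B (25 μM) as positive control. MIC was taken as the lowest concentration giving no change in optical density after 24 h at 37 °C.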

In series [4] the target is T1, Acetylcholinesterase. The series is described as follows: Noncompetitive inhibition of electric eel AChE using acetylthiocholine chloride as substrate after 5 mins by Dixon plot analysis.

The IC50 is the point on the concentration scale where inhibition reaches its midpoint. The MIC is the lowest concentration that inhibits growth of the organism. Higher therefore signals a need for much substance. One may read the Ki as the dissociation constant of the complex between target and ligand, obtained from inhibition or displacement. Lower therefore signals tighter binding. `COc1c(Br)cc(CC(=O)NCCCCC[N+](C)(C)C)cc1Br.[I-]`: the result in the series with Escherichia coli, with Pseudomonas aeruginosa and in the series on Staphylococcus aureus was inactive. For the same compound, the inhibition entry in series [1] was “inactive”. The same compound displayed an IC50 against Acetylcholinesterase [2] of 36 µM. Besides, the Activity entry in the series on MCF7, in the series with A2058, in the series on HT-29 and in the series on MRC5 was “Non-toxic” throughout. Moreover, in series [3], the MIC turned out to be 250 µg/mL. Also, at Acetylcholinesterase [4], the Ki is 20 µM.

As to `COc1c(Br)cc(C(=O)OCC[N+](C)(C)C)cc1Br.[Cl-]`, the outcome in the series on Escherichia coli, in the series on Pseudomonas aeruginosa and with Staphylococcus aureus was inactive. Moreover, the inhibition result in [1] is “inactive”. In addition, on Acetylcholinesterase [2], the IC50 was determined as 105 µM. The Activity result in the series on MCF7, with A2058, with HT-29 and in the series on MRC5 was “Non-toxic” each time. The same compound came in with an MIC in [3] of 500 µg/mL. Also, the affinity on Acetylcholinesterase [4], expressed as Ki, was 90 µM.
